From PubChem BioAssay
The source made the active and inactive calls.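 Rule for the calls, unless noted: active = inhibition above 20% together with a positive visual image hit; inconclusive = visual image hit but inhibition not above 20%; inactive = no visual image hit.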

Key:
[1] = inhibitors of TNFa-induced NFkB p65 translocation, primary screen, imaging, HUVEC, MLSMR starter and 10KST1 sets (AID 438); conditions: HUVEC TNFa-induced p65 nuclear translocation; cell count: measured here: nuclei count (cytotoxicity indicator), at 2.08 µM; inhibition: at 2 µM, stronger effect = higher value, 0% TNFa-plus-vehicle, 100% no-TNFa wells;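 note: compound added about 3h40 before a 20 min TNFalpha stimulation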;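 for inhibition: signal is the nuclear over cytoplasmic p65 intensity ratio per well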
[2] = reduction of polyQ htt aggregates in cells – imaging, exon1htt(103Q)mCFP cells, high-content imaging, primary screen (AID 483;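 active = visual image review flags a hit and inhibition of aggregation exceeds 20%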;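 note: compound exposure lasted 3 days before fixation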;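 for nuclei count: percent of the per-plate median nuclei count of sample wells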); conditions: exon1htt(103Q)mCFP cell line, aggregate imaging, at 2 µM; inhibition of aggregation: stronger effect = higher value; nuclei count: measured here: cell count, toxicity
[3] = endothelial E-selectin expression blockers – imaging, HUVEC, immunofluorescence, MLSMR starter and 10KST1 sets, primary screen (AID 487;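 active = visually confirmed hit in the image check and inhibition above 20%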;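 for inhibition: signal is fraction of cell area covered by stained E-selectin grains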;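 for nuclei count: 100% = median nuclei count of all wells on the same plate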); conditions: HUVEC TNFalpha-induced E-selectin immunofluorescence imaging, at 2 µM; inhibition: stronger effect = higher value; nuclei count: measured here: cell number, toxicity
[4] = target: Voltage-gated potassium channel subunit beta-2 (Rattus norvegicus) (UniProt P62483); assay: inhibitors of rat Kvbeta2 reductase activity – biochemical, NADPH fluorescence, primary screen (AID 622;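 active = fluorescence slope higher than the sample average by over 3 SD, cut at about -0.22 in these data, passing the limit was not always enough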;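 note: slope of raw intensity against log time taken from 70 to 1610 s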); conditions: recombinant KvBeta, 4-cyanobenzaldehyde reduction, at 10 µM, stronger effect = higher value
[5] = target: Voltage-gated potassium channel subunit beta-2 (Rattus norvegicus) (UniProt P62483); assay: enhancers of rat Kvbeta2 NADPH turnover – biochemical, NADPH fluorescence, primary screen (AID 623;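 active = NADPH fluorescence slope more negative than the mean of all samples by about 3 SD, 99.7% confidence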;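 note: fluorescence intensity change per second fitted from 20 to 320 s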); conditions: Recombinant KvBeta, NADPH fluorescence decrease slope, 10 min; at 10 µM; stronger effect = lower value
[6] = target: Muscarinic acetylcholine receptor M4 (Homo sapiens) (UniProt P08173); assay: M4-linked GIRK flux change, two-sided – cell-based, HEK293 M4/GIRK, thallium flux, BTC-AM, M4 allosteric agonist project, primary screen (AID 625;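 active = fluorescence slope after compound addition differing from the mean of all tested samples at 99.7% confidence, mostly higher but some lower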;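 note: thallium influx through GIRK channels coupled to M4 in HEK293 cells with BTC-AM dye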); conditions: at 10 µM, actives lie on both sides
How it was run: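 assay system = HEK293 cells with M4 receptor and GIRK channels | medium = pH 7.3 thallium assay buffer | doses = 10 µM final, single point | timing = cells overnight at 37 °C, BTC-AM loading 1 h, reads 2 min total | signal = BTC-AM fluorescence, 1 Hz kinetic reads | read-out = post-addition slope, 15–24 s, of baseline-normalized fluorescence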

[7] = blockers of RIG-like receptor reporter activation – cell-based, Sendai virus stimulus, luciferase, 10K MLSCN set, TLR/RLR signaling modifier project, primary screen (AID 602276;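 active = inhibition at or above 50% at 10 µM; inactive = inhibition below 50%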;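 note: firefly luciferase from ISG56 promoter only with Renilla not read in this screen; 0% = Sendai virus plus DMSO and 100% = medium plus DMSO without virus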); conditions: HEK293 RL24 IRF3 luciferase reporter, at 10 µM, stronger effect = higher value
[8] = TLR3 IRF3 reporter activation blockers – cell-based, poly I:C stimulus, luciferase, 10K MLSCN set, primary screen (AID 602277;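 active = inhibition of the reporter signal at or above 50%; inactive = inhibition below 50%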); conditions: HEK293-TLR3 RL24 IRF3 luciferase reporter, at 10 µM, stronger effect = higher value

Chain of Muscarinic acetylcholine receptor M4 (Homo sapiens) (P08173 whole entry, looked up): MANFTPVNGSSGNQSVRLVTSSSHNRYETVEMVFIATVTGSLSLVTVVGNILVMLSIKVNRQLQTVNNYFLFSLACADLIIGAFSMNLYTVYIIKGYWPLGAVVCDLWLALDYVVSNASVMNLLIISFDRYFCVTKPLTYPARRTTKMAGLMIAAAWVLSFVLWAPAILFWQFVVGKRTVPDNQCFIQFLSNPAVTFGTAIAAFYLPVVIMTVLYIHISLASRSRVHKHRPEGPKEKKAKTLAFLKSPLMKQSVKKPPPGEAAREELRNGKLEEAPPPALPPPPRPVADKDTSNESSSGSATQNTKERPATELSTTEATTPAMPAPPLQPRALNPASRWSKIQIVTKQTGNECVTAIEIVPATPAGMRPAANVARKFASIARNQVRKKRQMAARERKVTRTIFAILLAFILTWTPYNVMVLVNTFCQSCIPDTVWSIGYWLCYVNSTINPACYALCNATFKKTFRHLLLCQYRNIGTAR
Chain of Voltage-gated potassium channel subunit beta-2 (Rattus norvegicus) (P62483 whole entry, looked up): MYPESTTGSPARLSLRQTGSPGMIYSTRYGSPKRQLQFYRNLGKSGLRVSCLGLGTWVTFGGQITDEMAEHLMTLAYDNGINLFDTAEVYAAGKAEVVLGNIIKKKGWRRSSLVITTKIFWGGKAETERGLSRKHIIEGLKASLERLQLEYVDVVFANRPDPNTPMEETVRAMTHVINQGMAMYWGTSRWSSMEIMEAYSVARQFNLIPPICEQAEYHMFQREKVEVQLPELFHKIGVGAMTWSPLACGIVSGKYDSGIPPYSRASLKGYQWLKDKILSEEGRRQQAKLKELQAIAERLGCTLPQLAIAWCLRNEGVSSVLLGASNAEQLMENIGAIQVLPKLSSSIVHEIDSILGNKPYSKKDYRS

Row | SMILES | cell count [1] | inhibition [1] | inhibition of aggregation [2] | nuclei count [2] | inhibition [3] | nuclei count [3] | fluorescence slope [4] | NADPH fluorescence slope [5] | fluorescence slope [6] | inhibition [7] | inhibition [8]
1 | O=C(CN1C(=O)NC(Cc2ccccc2)C1=O)Nc1ccccc1 (stereo not drawn) | 436 | 0% (inactive) | 8.9% (inactive) | 59.4% | -32.2% (inactive) | 111% | -0.594 (inactive) | -5.2e-06 (inactive) | 0.00658 (inactive) | -15.9% (inactive) | -20.9% (inactive)
2 | CCOC(=O)NC(=O)CSc1nnc(C)s1 | 804 | 4.3% (inactive) | -0.4% (inactive) | 105% | -130% (inactive) | 135% | -0.421 (inactive) | -9.6e-06 (inactive) | 0.00543 (inactive) | 18.9% (inactive) | 17.5% (inactive)
3 | N#Cc1nc(COc2ccccc2)oc1NCCN1CCOCC1 | 778 | 1.6% (inactive) | -34.9% (inactive) | 96.4% | -14.1% (inactive) | 102% | -0.569 (inactive) | 2.2e-05 (inactive) | 0.00627 (inactive) | 2.21% (inactive) | 2.82% (inactive)
4 | Cc1nc2ccccc2c(=O)n1/N=C/c1ccncc1 | 644 | -6.3% (inactive) | -10.1% (inactive) | 109% | -2.9% (inactive) | 92.1% | -0.526 (inactive) | -3.4e-05 (inactive) | 0.00441 (inactive) | -4.49% (inactive) | 4.48% (inactive)
5 | Cc1c(Cc2ccccc2)sc(N)c1C(N)=O | 335 | -13% (inactive) | -0.8% (inactive) | 115% | -32.2% (inactive) | 113% | -0.574 (inactive) | -2.6e-06 (inactive) | 0.00569 (inactive) | 9.38% (inactive) | 10.8% (inactive)
6 | CCn1ncc(C2=NOC(C(=O)NCc3ccccc3)C2)c1C (stereo not drawn) | 309 | -20.8% (inactive) | -64.1% (inactive) | 2.2% | -53.2% (inactive) | 105% | -0.446 (inactive) | 3.3e-05 (inactive) | 0.00637 (inactive) | 17.4% (inactive) | 73.3% (active)
7 | Cn1c(SCc2cccc3ccccc23)nnc1-c1ccco1 | 574 | 1.6% (inactive) | 3.5% (inactive) | 101% | -63% (inactive) | 103% | -0.545 (inactive) | 2.1e-05 (inactive) | 0.00593 (inactive) | -8.19% (inactive) | -65.7% (inactive)
8 | Cc1ccccc1-c1nc(CN2CCC(C(=O)NCc3cccnc3)CC2)c(C)o1 | 349 | -2.3% (inactive) | -3.7% (inactive) | 103% | -149% (inactive) | 119% | -0.476 (inactive) | -0.000229 (inactive) | 0.00551 (inactive) | 7.42% (inactive) | 17.2% (inactive)
9 | COc1cc(S(=O)(=O)N2CCOCC2)ccc1NC(=O)COC(=O)c1ccccn1 | 621 | 11.9% (inactive) | -7.1% (inactive) | 126% | -45.4% (inactive) | 101% | -0.542 (inactive) | -2.5e-05 (inactive) | 0.00554 (inactive) | 11.7% (inactive) | 20.5% (inactive)
10 | CC(=O)OCC(=O)c1ccc2ccn(C(C)=O)c2c1 | 544 | 1.6% (inactive) | -17.9% (inactive) | 102% | -19.1% (inactive) | 95.5% | -0.258 (inactive) | -1.1e-05 (inactive) | 0.00624 (inactive) | 4.56% (inactive) | -8.58% (inactive)
11 | CCC1Cc2c(nc3c4c(nc(N5CCOCC5)c(C#N)c24)NC(C)=N3)O1 (stereo not drawn) | 657 | 0.8% (inactive) | 7.2% (inactive) | 92.3% | 43.9% (inactive) | 97.4% | -0.35 (inactive) | -1.8e-05 (inactive) | 0.00571 (inactive) | 14.3% (inactive) | 1.06% (inactive)
12 | CCOc1ccc2[nH]c(=O)c(CN(CCOC)C(=O)N3CCOCC3)cc2c1 | 373 | 2.4% (inactive) | -4% (inactive) | 90.4% | -3.2% (inactive) | 99.9% | -0.395 (inactive) | 3.3e-05 (inactive) | 0.0064 (inactive) | 3.22% (inactive) | 12.3% (inactive)
13 | COc1cccc(CN(C(=O)c2cc3ccccc3oc2=O)C2CC2)c1 | 459 | -6.2% (inactive) | -16% (inactive) | 108% | -52.3% (inactive) | 137% | -0.51 (inactive) | -2.3e-05 (inactive) | 0.00464 (inactive) | -43.3% (inactive) | -136% (inactive)
14 | CSc1nsc(SCC(=O)N2CCc3ccccc32)n1 | 296 | -3.5% (inactive) | 22.6% (inactive) | 83.6% | -98.3% (inactive) | 112% | -0.451 (inactive) | 1.5e-05 (inactive) | 0.005 (inactive) | 5.46% (inactive) | -2.99% (inactive)
15 | Cc1cc2ncn(C(=O)N3CCOCC3)c2cc1C | 309 | -2.5% (inactive) | 27.9% (inactive) | 97.2% | -61.7% (inactive) | 122% | -0.572 (inactive) | -3.6e-05 (inactive) | 0.00619 (inactive) | 4.38% (inactive) | 3.06% (inactive)
16 | O=C(O)c1oc2ccccc2c1-n1cccc1 | 436 | 13.8% (inactive) | 10.7% (inactive) | 110% | -0.2% (inactive) | 112% | -0.531 (inactive) | -1.3e-05 (inactive) | 0.00514 (inactive) | 10.5% (inactive) | 26% (inactive)
17 | Cc1ccc(OC(=O)NC2CCS(=O)(=O)C2)cc1C (stereo not drawn) | 395 | -0.3% (inactive) | -6.1% (inactive) | 98.6% | -107% (inactive) | 116% | -0.617 (inactive) | -2.5e-07 (inactive) | 0.00398 (inactive) | 12.7% (inactive) | 17.3% (inactive)
18 | Cc1ccc(NC(=O)Cn2cccc2)cc1Cl | 655 | -12.9% (inactive) | 7% (inactive) | 115% | -4.1% (inactive) | 103% | -0.324 (inactive) | -5.7e-05 (inactive) | 0.00925 (inactive) | 8.59% (inactive) | -12.8% (inactive)
19 | Cc1nc(C)c(C(=O)OCC(=O)N2CCN(c3ccccc3)CC2)s1 | 700 | -4.8% (inactive) | -3.6% (inactive) | 99.4% | -18.7% (inactive) | 102% | -0.567 (inactive) | -2e-05 (inactive) | 0.00679 (inactive) | 16.8% (inactive) | 5.6% (inactive)
20 | Cc1ccc(NC(=O)CNc2cccc(C)c2C)c(C)c1 | 505 | 2.5% (inactive) | -48.7% (inactive) | 12.5% | -54.3% (inactive) | 107% | -0.517 (inactive) | -7.1e-05 (inactive) | 0.00498 (inactive) | 5.56% (inactive) | -4.35% (inactive)
21 | CCN(Cc1cc2cc(OC)ccc2[nH]c1=O)C(=O)Cc1ccc(OC)cc1 | 369 | 1.8% (inactive) | -11.9% (inactive) | 114% | -57.8% (inactive) | 124% | -0.549 (inactive) | -9.8e-05 (inactive) | 0.00319 (inactive) | 11.4% (inactive) | 5.34% (inactive)
22 | CCC(C)(C)NC(=O)C(OC(=O)c1ccco1)c1ccccc1OC (stereo not drawn) | 610 | -6.2% (inactive) | 11% (inactive) | 87.5% | -4.1% (inactive) | 107% | -0.248 (inactive) | 3.7e-06 (inactive) | 0.00739 (inactive) | 0.26% (inactive) | 8.58% (inactive)
23 | Cc1ncc(CO)c2c1OC(C)(C)OC2 | 373 | 2.5% (inactive) | -26.3% (inactive) | 106% | -39.2% (inactive) | 97.7% | -0.515 (inactive) | -0.0002 (inactive) | 0.00488 (inactive) | 8.62% (inactive) | 15.1% (inactive)
24 | CSC1=C(C#N)C(c2ccc(C)cc2)C2=C(CCCC2=O)N1 (stereo not drawn) | 322 | -15.9% (inactive) | -19.6% (inactive) | 100% | 17.3% (inactive) | 109% | -0.557 (inactive) | -5.6e-05 (inactive) | 0.00661 (inactive) | 8.18% (inactive) | 19.7% (inactive)
25 | CCCCN(Cc1cc2cc(OC)ccc2[nH]c1=O)C(=O)COc1ccccc1 | 348 | 4.3% (inactive) | -1.9% (inactive) | 117% | -53.3% (inactive) | 125% | -0.505 (inactive) | -5e-05 (inactive) | 0.00376 (inactive) | 7.27% (inactive) | 13.1% (inactive)
26 | O=C(c1cc(-c2cccs2)on1)N1CCc2ccccc2C1 | 490 | -4.5% (inactive) | -23.8% (inactive) | 106% | -28.9% (inactive) | 96.8% | -0.441 (inactive) | -4.4e-06 (inactive) | 0.00464 (inactive) | 4.86% (inactive) | -18.5% (inactive)
27 | COC(=O)c1[nH]c2cc(OC)ccc2c1NC(=O)CCN1CCCCC1 | 290 | 10.8% (inactive) | -12.7% (inactive) | 70.3% | -82.1% (inactive) | 164% | -0.55 (inactive) | -5.4e-05 (inactive) | 0.0032 (inactive) | -3.43% (inactive) | 3.78% (inactive)
28 | COc1ccccc1-n1c(SCC(N)=O)nnc1-c1ccccc1 | 737 | 19.3% (inactive) | -24.2% (inactive) | 106% | -0.4% (inactive) | 80.6% | -0.484 (inactive) | -3.5e-05 (inactive) | 0.00627 (inactive) | 13.3% (inactive) | 23.1% (inactive)
